Activity calls are given as the source filed them. No cut-off for these calls is given here.
Tests used:
MCF7 [1] = test: Growth inhibition of human MCF7 cells by MTT assay; type: functional, cell-based
Procedure, shortened: (§1)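 Cells were treated with varying compound concentrations and viability was read by MTT assay. IC50 values are reported ± error. Normal fibroblasts were tested alongside.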

Pyruvate kinase PKM [2] = target: T1, Pyruvate kinase PKM (Homo sapiens, UniProt P14618); test: Activation of PKM2 (unknown origin) by pyruvate kinase-lactate dehydrogenase coupled assay
Target sequence in this assay (P14618 whole entry): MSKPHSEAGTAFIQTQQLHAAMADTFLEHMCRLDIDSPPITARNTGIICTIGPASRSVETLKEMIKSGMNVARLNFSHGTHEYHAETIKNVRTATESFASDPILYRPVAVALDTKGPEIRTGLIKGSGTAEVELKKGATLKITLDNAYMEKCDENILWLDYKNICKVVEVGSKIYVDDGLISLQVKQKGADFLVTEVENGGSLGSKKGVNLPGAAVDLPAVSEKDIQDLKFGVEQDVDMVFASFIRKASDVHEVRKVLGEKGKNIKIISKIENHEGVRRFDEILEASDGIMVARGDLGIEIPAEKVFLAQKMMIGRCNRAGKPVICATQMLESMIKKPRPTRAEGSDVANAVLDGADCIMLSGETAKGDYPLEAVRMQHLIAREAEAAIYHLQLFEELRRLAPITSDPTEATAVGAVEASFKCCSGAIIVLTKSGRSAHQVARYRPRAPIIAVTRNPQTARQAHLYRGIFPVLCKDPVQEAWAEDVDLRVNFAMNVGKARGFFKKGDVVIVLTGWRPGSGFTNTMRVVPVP

COLO 201 = test: Growth inhibition of human Colo-201 cells by MTT assay; type: functional, cell-based; procedure, shortened: as §1
MDA-MB-231 = test: Growth inhibition of human MDA-MB-231 cells by MTT assay; type: functional, cell-based; procedure, shortened: as §1
[3] = Growth inhibition of human BCL2 Jurkat cells by MTT assay; type: functional; procedure, shortened: as §1
[4] = Growth inhibition of human Mesenchymal stem cells by MTT assay; type: tissue-based; procedure, shortened: as §1
MCF7 [5] = test: Induction of apoptosis in human MCF7 cells assessed as late apoptotic cells at 100 nM incubated for 48 hrs by AnnexinV/PI staining based flow cytometry; type: functional
MCF7 [6] = test: Induction of apoptosis in human MCF7 cells assessed as viable cells at 100 nM incubated for 48 hrs by AnnexinV/PI staining based flow cytometry; type: functional; details: read-out: Activity
Pyruvate kinase PKM [7] = target: T1, Pyruvate kinase PKM; test: Activation of […] in human MCF7 cells assessed as increase in tetramer formation at 100 nM measured after 48 hrs by DSS cross linker assay; type: cell-based; details: filed as activator
Procedure, shortened: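 MCF-7 cells exposed to 100 nM for 48 h, then cross-linked with disuccinimidyl suberate (DSS). Tetrameric PKM2 was read as the 250 kDa band and compared with untreated MCF-7 control cells.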
Target sequence in this assay (P14618 2-531 limits assumed): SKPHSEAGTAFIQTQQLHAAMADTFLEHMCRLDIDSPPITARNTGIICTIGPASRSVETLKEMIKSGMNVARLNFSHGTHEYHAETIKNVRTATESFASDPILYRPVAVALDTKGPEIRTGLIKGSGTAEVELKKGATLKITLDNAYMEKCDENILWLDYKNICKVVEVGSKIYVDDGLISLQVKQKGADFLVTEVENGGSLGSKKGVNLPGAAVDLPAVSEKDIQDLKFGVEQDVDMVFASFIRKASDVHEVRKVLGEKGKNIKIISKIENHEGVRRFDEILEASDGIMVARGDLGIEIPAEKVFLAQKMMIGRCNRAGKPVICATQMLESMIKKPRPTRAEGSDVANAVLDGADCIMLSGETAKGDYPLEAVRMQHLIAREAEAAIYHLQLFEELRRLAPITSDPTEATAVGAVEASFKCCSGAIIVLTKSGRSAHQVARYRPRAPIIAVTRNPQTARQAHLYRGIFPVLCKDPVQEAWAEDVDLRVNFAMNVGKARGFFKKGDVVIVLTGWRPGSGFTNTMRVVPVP

MCF7 [8] = test: Induction of apoptosis in human MCF7 cells assessed as early apoptotic cells at 100 nM incubated for 48 hrs by AnnexinV/PI staining based flow cytometry; type: functional
Pyruvate kinase PKM [9] = target: T1, Pyruvate kinase PKM; test: Activation of PKM2 (unknown origin) assessed as increase in tetramer formation by measuring scattering by Dynamic Light Scattering assay; details: filed as activator
Target sequence in this assay (P14618 2-531 limits assumed): as above

MCF7 [10] = test: Induction of apoptosis in human MCF7 cells assessed as necrotic cells at 100 nM incubated for 48 hrs by AnnexinV/PI staining based flow cytometry; type: functional

SMILES	IC50 (MCF7 [1])	EC50 (Pyruvate kinase PKM [2])	IC50 (COLO 201)	IC50 (MDA-MB-231)	Activity (Pyruvate kinase PKM [7])	Activity (Pyruvate kinase PKM [9])	IC50 [3]	IC50 [4]	Activity (MCF7 [5])	viability at 0.1 µM (MCF7 [6])	Activity (MCF7 [8])	Activity (MCF7 [10])
CCOC(=O)/C(=C\c1ccc(B(O)O)cc1)C(=O)c1sc(Nc2ccc(F)cc2)nc1-c1ccccc1	2.71 µM	6.11 µM	5.58 µM	36.6 µM	–	–	0.09 µM	29.4 µM	–	–	–	–
COc1cccc2c1C(=O)c1c(O)c3c(c(O)c1C2=O)C[C@@](O)(C(=O)CO)C[C@@H]3O[C@H]1C[C@H](N)[C@H](O)[C@H](C)O1 [DOXORUBICIN]	–	–	0.8 µM	1.3 µM	–	–	3.03 µM	2.37 µM	–	–	–	–

More lines, in order of falling IC50 (COLO 201), values ahead:

IC50 (MCF7 [1])	EC50 (Pyruvate kinase PKM [2])	IC50 (COLO 201)	IC50 (MDA-MB-231)	Activity (Pyruvate kinase PKM [7])	Activity (Pyruvate kinase PKM [9])	SMILES	IC50 [3]	IC50 [4]	Activity (MCF7 [5])	viability at 0.1 µM (MCF7 [6])	Activity (MCF7 [8])	Activity (MCF7 [10])
2.72 µM	8.17 µM	5.5 µM	58.7 µM	–	–	CCOC(=O)/C(=C\c1ccc(B(O)O)cc1)C(=O)c1sc(Nc2ccc(OC)cc2)nc1N(C)C	0.57 µM	25.8 µM	–	–	–	–
0.08 µM	5.69 µM	3.75 µM	34.9 µM	Active	Active	CCOC(=O)/C(=C\c1ccc(B(O)O)cc1)C(=O)c1sc(Nc2ccc(Cl)cc2)nc1N(C)C	2.82 µM	23.9 µM	23.5%	45.3%	8.81%	22.37%
1.5 µM	7.15 µM	2.81 µM	38 µM	–	–	CCOC(=O)/C(=C\c1ccc(B(O)O)cc1)C(=O)c1sc(Nc2ccccc2)nc1N(C)C	6.36 µM	40.6 µM	–	–	–	–
